# Screening results deposited in PubChem BioAssay by several laboratories.
# SENP1 inh: inhibitors of human SENP1 SUMO protease catalytic domain; recombinant SENP1 catalytic domain, CyPet-SUMO1-YPet FRET cleavage; 360,000 tested, 0.21% active; inhibition, % at 10 µM;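 active = inhibition at least 30% at 10 µM, raw YFP signal under a set limit, fluorescence ratio 0.5 to 1.5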
#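 material = recombinant human SENP1 catalytic domain, His6-tagged | quantity = 20 pM enzyme | reagent = 25 nM SUMO1 FRET substrate | compound dosing = 10 µM single point, 0.5% DMSO | timing = 50 min enzyme reaction, room temperature, light-protected | detection = FRET, CFP and YFP emission | control set = no-enzyme low, enzyme-DMSO high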
# SENP6 block: blocks the human protease SENP6; Recombinant SENP6 catalytic domain, aminoluciferin luminescence; inhibition, % at 10 µM; 330,000 tested, 1.8% active; Q9GZR1; AID 2599;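 active = inhibition above about 50% at the single tested dose, limit read from the data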
# SENP8 block-1: SENP8 (human) protease inhibition | Q96LD8 | recombinant SENP8, Nedd8 substrate fluorescence | inhibition, % at 20 µM | 360,000 tested, 0.64% active; in the data active = inhibition mostly above about 40%, no sharp cut-off; inactive = mostly below about 27%
# Platelet DG rel: platelet dense granule release activity; human platelet-rich plasma, SFLLRN dense granule ATP release, luminescence; inhibition, %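 (compounds screened at 7.5 µM in platelet-rich plasma)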; 300,000 tested, 0.22% active;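 active = mean replicate score, as percent of positive control, at or above 50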
# SENP7 inh: blocks the human protease SENP7; recombinant SENP7, Z-RLRGG-aminoluciferin luminescence, 40 min; inhibition, % at 5 µM; 330,000 tested, 1.5% active; AID 434973;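 active = inhibition above about 50% at the single test dose, limit read from the data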
# Target sequence (Q9BQF6 706-1050 limits assumed): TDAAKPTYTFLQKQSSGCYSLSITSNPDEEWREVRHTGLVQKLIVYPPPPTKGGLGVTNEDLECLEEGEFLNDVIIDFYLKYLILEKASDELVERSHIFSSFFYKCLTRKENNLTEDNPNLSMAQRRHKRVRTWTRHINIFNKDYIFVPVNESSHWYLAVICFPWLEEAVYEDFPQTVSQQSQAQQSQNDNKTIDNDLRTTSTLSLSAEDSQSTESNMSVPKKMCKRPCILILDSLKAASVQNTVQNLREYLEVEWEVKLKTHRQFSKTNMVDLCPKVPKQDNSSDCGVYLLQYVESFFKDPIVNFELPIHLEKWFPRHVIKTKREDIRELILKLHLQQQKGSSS
# SENP8 block-2: inhibitors of human SENP8 protease | purified SENP8, Z-RLRGG-aminoluciferin cleavage, luminescence | Q96LD8 | 330,000 tested, 1.2% active | inhibition, % at 10 µM; in the data active = inhibition above about 50%
# SENP8 confirm: human SENP8 inhibition, confirmed; shares compounds with SENP7 inh; Recombinant SENP8, Z-RLRGG-aminoluciferin luminescence, 60 min; inhibition, % at 12.5 µM; 6,200 tested, 40% active;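 active = mean inhibition across replicates above about 50%, limit read from the data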
# SENP6 conf: human SENP6 inhibition, confirmed; 6,200 tested, 58% active; recombinant SENP6, Z-RLRGG-aminoluciferin luminescence; inhibition, % at 12.5 µM; shares compounds with SENP7 inh; AID 488915
# SENP7 confirm: human SENP7 inhibition, confirmed | recombinant SENP7, Z-RLRGG-aminoluciferin luminescence, 40 min | inhibition, % at 12.5 µM | AID 488917 | 6,200 tested, 69% active | shares compounds with SENP7 inh
# Casp3 SENP sel: caspase-3 inhibition (SENP selectivity assay). inhibition, % at 12.5 µM. 6,200 tested, 60% active. purified caspase-3, Z-DEVD-aminoluciferin luminescence, 60 min. shares compounds with SENP7 inh;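 active = mean inhibition above about 50%, limit read from the data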
# Target sequence (P42574 28-227 limits assumed): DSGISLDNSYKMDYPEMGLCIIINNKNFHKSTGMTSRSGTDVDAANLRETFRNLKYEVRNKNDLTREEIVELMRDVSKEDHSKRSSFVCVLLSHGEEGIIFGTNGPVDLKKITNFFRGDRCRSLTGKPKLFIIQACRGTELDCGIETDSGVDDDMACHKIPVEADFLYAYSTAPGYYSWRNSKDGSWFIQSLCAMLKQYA
# Luc interf: luminescence interference (SENP counter-screen). shares compounds with SENP7 inh. Pre-incubated SENP8/Z-RLRGG-aminoluciferin, luciferase luminescence interference. inhibition, % at 12.5 µM. 6,200 tested, 39% active. AID 488919;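 active = mean inhibition above about 50% when retested at one dose, limit read from the data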
# Numbers stand for hits; – = inactive; ? = inconclusive; · = not tested or not shown. Rows were chosen to be rich in hits. Some 2.6% of all compounds tested hit in one or more screens of this group.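 The calls were made as follows, unless noted: active = mean inhibition above about 50% in the one-dose retest (limit read from the data); inactive = the rest.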
SMILES,SENP1 inh,SENP6 block,SENP8 block-1,Platelet DG rel,SENP7 inh,SENP8 block-2,SENP8 confirm,SENP6 conf,SENP7 confirm,Casp3 SENP sel,Luc interf
CN(C)S(=O)(=O)c1cccc(NC(=O)/C=C/c2ccccc2[N+](=O)[O-])c1,–,–,–,–,–,–,·,·,·,·,·
O=C(Nc1ncc([N+](=O)[O-])s1)c1ccccc1Br,–,89.6,–,–,76.3,86.3,91.1,89.9,100.2,93.6,70.9
O=C(COC(=O)c1cccc(O)c1)c1ccccc1,–,85.5,–,–,86.8,78.5,86.4,86.7,97.2,87.5,86.5
Cc1ccc(NC(=O)N2CCc3ccccc32)cc1,–,86,–,–,94,89,91,94,101,94,94
Cc1ccccc1N=Nc1c(C)[nH]n(C(N)=S)c1=O,–,82.3,–,–,–,60.2,–,–,–,–,–
O=C(CSc1ncnc2ccccc12)c1cccs1,–,–,–,–,56,–,–,52,87,–,–
Fc1ccc(-c2noc(-c3ccc4c(c3)CCO4)n2)cc1,–,79,–,–,96,67,–,53,–,71,–
O=C(c1ccccc1)N1N=C(C(F)(F)F)CC1(O)c1ccccc1 (stereo not given),–,–,–,–,–,–,·,·,·,·,·
CNC(=O)c1ccsc1NC(=O)CCS(=O)(=O)c1ccc(C)cc1,–,–,–,–,–,–,·,·,·,·,·
CCCC(=O)Nc1c2c(nn1-c1ccc(C)cc1)CS(=O)(=O)C2,–,–,–,–,–,–,·,·,·,·,·
O=C(COc1ccc(S(=O)(=O)N2CCOCC2)cc1)N1CCc2ccccc2C1,–,–,–,–,–,–,·,·,·,·,·
c1ccc(CCc2ccccc2-c2nc(-c3ccccn3)no2)cc1,–,–,–,–,–,–,·,·,·,·,·
CC1S/C(=N/N=C2CCCCC2)NC1=O (stereo not given),–,–,–,–,–,–,·,·,·,·,·
CCOc1cc(/C=C2/SC(=S)N(Cc3ccccc3)C2=O)ccc1O,–,–,–,–,–,–,·,·,·,·,·
Cc1cc(C)c2cccc(N)c2n1,–,71,–,–,–,–,–,–,–,–,–
O=C(NCc1ccco1)c1nc2ccccc2s1,–,–,–,–,–,–,·,·,·,·,·
CCn1c(SCC(=O)N2CCCC2)nc2ccccc21,–,–,–,–,–,–,·,·,·,·,·
O=C(Nc1nc(-c2ccc3c(c2)OCO3)cs1)C1COc2ccccc2O1 (stereo not given),–,–,–,–,–,–,·,·,·,·,·
Cc1ccc(/C=C/C(=O)NC(=S)N2CCN(c3ccc(F)cc3)CC2)cc1,–,–,–,–,–,–,·,·,·,·,·
COc1ccc(/C=N/n2c(C)cc(C)c(C(N)=O)c2=O)cc1,–,–,–,–,–,–,·,·,·,·,·
CC(C)C1/C(=N/O)CC(c2ccccc2)NC1c1ccccc1 (stereo not given),–,–,–,–,–,–,·,·,·,·,·
COc1nc(SCC(=O)Nc2ccccc2Cl)nc(N(C)C)n1,–,85,–,–,–,–,–,–,–,–,–
O=C(N1CCCCC1)C1(c2ccccc2)CCOCC1,–,–,–,–,–,–,·,·,·,·,·
Cc1noc(C)c1COC(=O)c1cc(C)n(-c2ccccc2)c1C,–,–,–,–,–,–,·,·,·,·,·
CCOC(=O)CN(C(=O)CSc1nnc(-c2ccc(OC)c(OC)c2)o1)c1ccccc1,–,–,–,–,–,–,·,·,·,·,·
SMILES,SENP1 inh,SENP6 block,SENP8 block-1,Platelet DG rel,SENP7 inh,SENP8 block-2,SENP8 confirm,SENP6 conf,SENP7 confirm,Casp3 SENP sel,Luc interf
O=C(Nc1cc(Cl)ccc1N1CCOCC1)c1ccc(Br)o1,–,–,–,–,–,–,·,·,·,·,·
CN1N=C(/C=C/c2ccccc2)CCC1=O,–,68.6,–,–,72.7,60.9,60.5,63.2,91.6,88.9,67.6
O=C(Nc1ccc2c(c1)OCO2)Nc1ccccc1F,–,94.0,–,?,98.9,94.7,96.5,97.9,101.8,96.8,68.2
CC(=O)CSc1ccc(-c2nc3ccccc3[nH]2)cn1,–,78,–,–,73,–,70,67,88,86,72
CCC(C)c1ccc(NC(=O)c2ccco2)cc1 (stereo not given),–,84.7,–,–,73.9,69.9,78.8,77.7,94.1,70.9,67.1
COc1ccc(-c2cn3ccc4ccccc4c3n2)cc1,–,92,–,–,92,83,–,86,100,87,–
O=C(CSc1nnc(CNC(=O)c2ccc(F)cc2)o1)NCc1ccccc1,–,–,–,–,–,–,·,·,·,·,·
CCOC(=O)N1CCN(C2=C(NS(=O)(=O)c3ccc(C)cc3)C(=O)c3ccccc3C2=O)CC1,–,64,82,–,–,–,–,–,–,–,–
COc1ccc(-c2nn(-c3ccccc3)cc2/C=C/C(=O)OCC(=O)Nc2ccc(C#N)cc2)cc1,–,–,–,–,–,–,·,·,·,·,·
COc1cc(C(=O)Nc2ccc3nc4n(c(=O)c3c2)CCCC4)ccc1Br,–,–,–,–,–,–,·,·,·,·,·
Cc1cc(C)nc(NC(=O)/C=C/c2ccc3c(c2)OCO3)c1,–,86,–,–,90,71,–,73,100,88,52
CC(C)(C)CC(C)(C)NC(=S)Nc1ccc2nc(-c3ccccn3)c(-c3ccccn3)nc2c1,–,–,–,–,–,–,·,·,·,·,·
Cc1cc(O)c(C=Nc2ccc(N3CCOCC3)cc2)c(C)c1Cl,–,57,–,–,82,–,–,–,–,–,–
COc1cc(O)c(C(CCN2CCCC(C)C2)c2ccc(N(C)C)cc2)c(OC)c1 (stereo not given),–,–,–,–,–,–,·,·,·,·,·
COc1cc(C(=O)OCC(=O)c2cc(C)n(CC3CCCO3)c2C)cc(OC)c1C (stereo not given),–,–,–,·,–,–,·,·,·,·,·
C/C(=N\NC(=O)CCc1ccccc1)C1C(=O)c2ccccc2C1=O,–,–,–,–,–,–,·,·,·,·,·
Cc1cc(NCc2ccccn2)ccc1Br,–,–,–,–,53,–,–,–,69,–,52
O=C(Nc1ccc(N2CCCC2)cc1)c1cccc(F)c1,–,94,–,–,93,89,87,86,96,80,75
O=[N+]([O-])c1cnccc1Nc1ccccc1,–,–,–,–,–,–,·,·,·,·,·
N#CC1(c2ccc(NC(=O)c3ccccc3F)cc2)CCCC1,–,84.3,–,–,76.5,75.5,79.5,76.9,93.0,74.3,63.6
